Assay [1] in a line: inhibitors of TNFa-induced NFkB p65 translocation, primary screen, imaging, HUVEC, MLSMR starter and 10KST1 sets (AID 438;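 active = inhibition above 20% together with a positive visual image hit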;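 also: compound added about 3h40 before a 20 min TNFalpha stimulation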;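 as to inhibition: signal is the nuclear over cytoplasmic p65 intensity ratio per well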). The following applies: HUVEC TNFa-induced p65 nuclear translocation; cell count: measured here: nuclei count (cytotoxicity indicator), at 2.08 µM; inhibition: at 2 µM, stronger effect = higher value, 0% TNFa-plus-vehicle, 100% no-TNFa wells.
A short description of assay [2]: endothelial E-selectin expression blockers – imaging, HUVEC, immunofluorescence, MLSMR starter and 10KST1 sets, primary screen (AID 487;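 active = visually confirmed hit in the image check and inhibition above 20%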;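 as to inhibition: signal is fraction of cell area covered by stained E-selectin grains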;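 as to nuclei count: 100% = median nuclei count of all wells on the same plate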). To be noted: HUVEC TNFalpha-induced E-selectin immunofluorescence imaging, at 2 µM; inhibition: stronger effect = higher value; nuclei count: measured here: cell number, toxicity.
Assay [3] can be described thus: Primary imaging screen for DUSP6 inhibitors that restore phospho-Erk in transfected HeLa cells, chemical complementation (AID 609).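 As to inhibition: phospho-Erk level distribution per well compared with pooled transfected vehicle control wells.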 To be noted: HeLa MKP-3 transfected, phospho-Erk imaging KS statistic, at 10 µM, cells stimulated with TPA for 15 min.
Assay [4] addresses Dual specificity protein phosphatase 6 (Homo sapiens) (UniProt Q16828). The assay is described as above. To be noted: HeLa MKP-3 transfected, phospho-Erk imaging KS statistic; at 10 µM; stronger effect = higher value; cells stimulated with TPA for 15 min.
For assay [5], the target named is Voltage-gated potassium channel subunit beta-2 (Rattus norvegicus) (UniProt P62483). As to the kind of experiment: inhibitors of rat Kvbeta2 reductase activity – biochemical, NADPH fluorescence, primary screen (AID 622;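 active = fluorescence slope higher than the sample average by over 3 SD, cut at about -0.22 in these data, passing the limit was not always enough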;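 also: slope of raw intensity against log time taken from 70 to 1610 s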). The following applies: recombinant KvBeta, 4-cyanobenzaldehyde reduction, at 10 µM, stronger effect = higher value.
Sequence of Voltage-gated potassium channel subunit beta-2 (Rattus norvegicus) (P62483 whole entry, looked up): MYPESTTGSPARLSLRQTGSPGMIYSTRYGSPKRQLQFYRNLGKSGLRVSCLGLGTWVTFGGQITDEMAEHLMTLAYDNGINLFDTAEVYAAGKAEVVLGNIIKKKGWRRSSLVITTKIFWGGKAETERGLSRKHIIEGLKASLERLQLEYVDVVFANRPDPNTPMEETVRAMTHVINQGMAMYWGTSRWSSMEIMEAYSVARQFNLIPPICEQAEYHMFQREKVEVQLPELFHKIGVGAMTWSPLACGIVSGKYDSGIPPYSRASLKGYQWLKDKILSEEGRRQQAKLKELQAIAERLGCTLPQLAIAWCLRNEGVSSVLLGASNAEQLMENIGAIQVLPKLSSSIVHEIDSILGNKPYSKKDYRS
For assay [6] the target is unchanged. Kind of assay: enhancers of rat Kvbeta2 NADPH turnover – biochemical, NADPH fluorescence, primary screen (AID 623;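 active = NADPH fluorescence slope more negative than the mean of all samples by about 3 SD, 99.7% confidence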;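 also: fluorescence intensity change per second fitted from 20 to 320 s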). To be noted: Recombinant KvBeta, NADPH fluorescence decrease slope, 10 min; at 10 µM; stronger effect = lower value.
Assay [7] concerns the target Alpha-2C adrenergic receptor (Homo sapiens) (UniProt P18825). As to the kind of experiment: compounds altering alpha2C-coupled GIRK flux – cell-based, HEK293 alpha2C/GIRK1/2, thallium flux, primary screen (AID 624;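 active = fluorescence slope after compound addition differing from the mean of all screened samples at 99.7% confidence, in either direction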;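 also: slope of fluorescence ratio to pre-addition baseline per second over 15 to 24 s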). To be noted: thallium flux BTC fluorescence, at 10 µM, actives lie on both sides.
A short description of assay [8]: inhibitors of larval lipid processing in zebrafish, primary screen, whole organism, PED6 fluorescence, gall bladder and intestine (AID 686;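 active = a full or partial loss of lipid-probe fluorescence in the fish gall bladder, intestine or both, judged by eye; inactive = no fluorescence loss, or compound toxic to the fish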;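 also: larvae 5 to 7 days old with five fish per well; signal comes from phospholipase A2 cleavage of quenched PED6 carried via bile; overnight exposure to compound and PED6 before scoring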). To be noted: Zebrafish larvae PED6 lipid processing, fluorescence scoring; screened at 20 µM (by protocol). In outline:
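system = live zebrafish larvae aged 5-7 days, whole organism | probe or stimulus = ingested quenched lipid PED6 at 100 nM | doses = 20 µM single dose | timing = overnight exposure | detection = fluorescence microscopy with visual scoring of gall bladder and intestine | read-out = visual per-well fluorescence inhibition score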

Assay [9] in a line: loss of swimming-algae plug formation – whole organism, Chlamydomonas reinhardtii, WT vs cilia-less mutant, absorbance, 96-well, primary screen (AID 463189;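 active = inhibition at or above 50% relative to wild type and mutant plate controls; inactive = inhibition below 50%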;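 also: 0% = wild type cc124 cells in DMSO and 100% = ciliumless bld1 mutant cells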). The following applies: Chlamydomonas reinhardtii gravitaxis, OD600 absorbance, 2 days; at 10 µM; stronger effect = higher value.
[10] abbreviates: measured here: cell density z-score.
The mark [11] stands for this setting: measured here: nuclear c-Myc green intensity z-score.
Setting [12] is: measured here: nuclear pErk red intensity z-score, stronger effect = higher value.

The text below walks through data of PubChem BioAssay.

Activity calls are given as the source filed them.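 The calls were made as follows, unless noted: active = compounds giving at least 50% inhibition in the cell-based MKP-3 phosphatase rescue imaging test; inactive = the rest.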

Sequence of Alpha-2C adrenergic receptor (Homo sapiens) (P18825 whole entry, looked up): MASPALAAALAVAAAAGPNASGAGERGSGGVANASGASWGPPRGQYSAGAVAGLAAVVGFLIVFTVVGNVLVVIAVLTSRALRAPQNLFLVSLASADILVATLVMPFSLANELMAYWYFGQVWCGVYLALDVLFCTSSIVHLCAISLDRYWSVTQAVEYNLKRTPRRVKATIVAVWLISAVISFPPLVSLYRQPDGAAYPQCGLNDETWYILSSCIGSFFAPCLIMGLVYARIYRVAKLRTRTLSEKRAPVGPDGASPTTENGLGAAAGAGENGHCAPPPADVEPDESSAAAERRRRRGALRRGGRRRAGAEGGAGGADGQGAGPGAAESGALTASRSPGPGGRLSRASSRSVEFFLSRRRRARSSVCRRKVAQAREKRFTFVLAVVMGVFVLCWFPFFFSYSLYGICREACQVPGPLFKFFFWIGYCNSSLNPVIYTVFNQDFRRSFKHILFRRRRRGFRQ
Sequence of Dual specificity protein phosphatase 6 (Homo sapiens) (Q16828 whole entry, looked up): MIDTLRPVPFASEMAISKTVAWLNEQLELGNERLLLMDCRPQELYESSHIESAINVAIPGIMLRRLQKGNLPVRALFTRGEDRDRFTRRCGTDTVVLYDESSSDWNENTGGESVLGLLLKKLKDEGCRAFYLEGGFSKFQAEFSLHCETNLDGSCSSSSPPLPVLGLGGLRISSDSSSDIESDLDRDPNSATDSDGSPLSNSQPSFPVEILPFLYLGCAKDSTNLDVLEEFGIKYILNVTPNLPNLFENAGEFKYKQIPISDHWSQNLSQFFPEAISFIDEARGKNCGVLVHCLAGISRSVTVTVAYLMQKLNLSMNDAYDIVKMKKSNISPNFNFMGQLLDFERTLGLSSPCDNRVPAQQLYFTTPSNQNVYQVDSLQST

Usually inhibition stands for the change of the read-out against control, counted positive when it falls. With `N#Cc1c(NC(=O)CCC(=O)O)sc2c1CCCC2`, in assay [1], the cell count was found to be 715. The inhibition in assay [1] was -11.6% (inactive); in [2], -10.3% (inactive); in [4], -7.28% (inactive); in assay [9], -7.91% (inactive). Moreover, the nuclei count in assay [2] worked out at 186%. Moreover, the z-score in assay [3] (setting [10]) is -1.16; in assay [3] (setting [11]), 1.41; in [3] (setting [12]), -1.22. In addition, the fluorescence slope in assay [5] is -0.388 (inactive). Also, in assay [6], the NADPH fluorescence slope is -5e-05 (inactive). In addition, in assay [7], the slope was 0.00575 (inactive). Besides, the compound was classed as inactive in [8].

Consider `O/N=C1\CCc2cc(Cl)ccc21`, for which the cell count in assay [1] came out at 384. Also, the inhibition is -4% (inactive) in assay [1], -24.4% (inactive) in assay [2], -0.159% (inactive) in assay [4] and -12.6% (inactive) in [9]. This compound also had a nuclei count in assay [2] of 101%. The z-score in [3] (setting [10]) is -3.01; in assay [3] (setting [11]), 0.785; in assay [3] (setting [12]), -0.837. Further, in assay [5], the fluorescence slope was -0.48 (inactive). Moreover, the NADPH fluorescence slope in assay [6] is -0.000244 (inactive). In addition, in [7], the slope was 0.0047 (inactive). Also, the compound was classed as inactive in [8].

For `CC(C)CC(NC(=O)OC(C)(C)C)C(=O)NCc1ccccc1` (centres undefined), in assay [1], the cell count was determined as 626. Also, the inhibition in [1] is -12.9% (inactive); in [2], -28.9% (inactive); in assay [4] it was 5.57% (inactive); in assay [9] it was 1.86% (inactive). In [2], this compound displayed a nuclei count of 156%. The results for the z-score in assay [3] (setting [10]), in assay [3] (setting [11]) and in assay [3] (setting [12]) were 1.56, -1.58 and 0.0751, respectively. Moreover, the fluorescence slope in assay [5] was -0.475 (inactive). Also, in assay [6], the NADPH fluorescence slope was -0.000315 (inactive). The slope in assay [7] was 0.00412 (inactive). The compound was classed as inactive in assay [8].

With `Cc1nnc2n(Cc3ccccc3)c(=O)c3c4c(sc3n12)CN(Cc1ccccc1)CC4`, in assay [1], the cell count came to 628. Also, the inhibition in assay [1] was -8.2% (inactive); in assay [2] it was 29.2% (inactive); in assay [4], -7.28% (inactive); in [9], 31.3% (inactive). In assay [2], this compound returned a nuclei count of 167%. Besides, the z-score is -0.0797 in assay [3] (setting [10]), 0.579 in assay [3] (setting [11]) and 0.467 in assay [3] (setting [12]). The fluorescence slope in assay [5] is -0.423 (inactive). The NADPH fluorescence slope in assay [6] is -5e-05 (inactive). In assay [7], the slope is 0.00348 (inactive). Also, the compound was classed as inactive in [8].

Take `O=C1CCC(=O)N1c1nc2nc(-c3ccccc3)cc(-c3ccccc3)n2n1`: the cell count in assay [1] came out at 360. The inhibition in assay [1] was -6.9% (inactive); in assay [2], -15.6% (inactive); in assay [4], 5.42% (inactive); in assay [9] it was 46.1% (inactive). In [2], this compound showed a nuclei count of 91%. For the same compound, the z-score is -0.411 in assay [3] (setting [10]), 1.12 in assay [3] (setting [11]) and 0.232 in [3] (setting [12]). Also, in assay [5], the fluorescence slope was -0.467 (inactive). The NADPH fluorescence slope in assay [6] was -3e-05 (inactive). In addition, the slope in assay [7] is 0.00473 (inactive). The compound was classed as inactive in assay [8].

`COc1ccc2c(=O)c(-c3nc(C)cs3)coc2c1`: the cell count in assay [1] is 559. The inhibition was -18.2% (inactive) in [1], -220% (inactive) in assay [2], 1.98% (inactive) in assay [4] and 1.43% (inactive) in assay [9]. In assay [2], this compound showed a nuclei count of 141%. Further, the z-score turned out to be 1.07 in [3] (setting [10]), 0.0883 in assay [3] (setting [11]) and 0.691 in assay [3] (setting [12]). The fluorescence slope in [5] was -0.543 (inactive). The NADPH fluorescence slope in assay [6] was -3.8e-05 (inactive). The slope in assay [7] is 0.0045 (inactive). Also, in assay [8], the compound was called inactive.

As to `CCCCNc1nc2c(c(=O)n(C)c(=O)n2C)n1Cc1cccc(OC)c1`, the cell count in assay [1] is 452. Also, the inhibition in assay [1] is -7.7% (inactive); in assay [2] it was -133% (inactive); in assay [4], -5.62% (inactive); in assay [9] it was 1.32% (inactive). In [2], this compound displayed a nuclei count of 175%. In addition, the z-score in assay [3] (setting [10]) is 0.299; in [3] (setting [11]), -0.341; in assay [3] (setting [12]), -1.15. Besides, the fluorescence slope in assay [5] is -0.378 (inactive). Besides, the NADPH fluorescence slope in assay [6] was -1.6e-05 (inactive). Moreover, the slope in assay [7] is 0.00373 (inactive). For the same compound, the outcome in assay [8] was “active; weak signal in gallbladder and intestine”.

Regarding `COc1ccc(-c2oc3ncn4nc(COc5ccccc5)nc4c3c2-c2ccc(OC)cc2)cc1`, in assay [1], the cell count turned out to be 621. For the same compound, the inhibition was -7.9% (inactive) in assay [1], -75% (inactive) in [2], -15% (inactive) in assay [4] and -3.79% (inactive) in [9]. In addition, the nuclei count in assay [2] is 194%. The z-score in assay [3] (setting [10]) was -0.444; in [3] (setting [11]), -0.952; in assay [3] (setting [12]) it was -0.924. Moreover, the fluorescence slope in [5] was -0.327 (inactive). In assay [6], the NADPH fluorescence slope was -1.2e-05 (inactive). Moreover, the slope in assay [7] was 0.0133 (inactive). Also, the result in assay [8] was inactive.

Regarding `COc1ccc2[nH]c(C)c(C(=O)CN3CCN(C(=O)c4ccco4)CC3)c2c1`, the cell count in assay [1] was 567. For the same compound, the inhibition in [1] was -7.1% (inactive); in [2] it was -4.8% (inactive); in [4] it was -7.01% (inactive); in assay [9], -1.6% (inactive). Moreover, the nuclei count in [2] was 165%. Also, the values for the z-score in assay [3] (setting [10]), in assay [3] (setting [11]) and in assay [3] (setting [12]) were -1.11, -0.714 and 0.0705, respectively. Besides, in assay [5], the fluorescence slope was -0.311 (inactive). Also, the NADPH fluorescence slope in assay [6] is -8.4e-06 (inactive). Besides, in assay [7], the slope is 0.00523 (inactive). The compound was classed as inactive in assay [8].

On to `Cc1ccc(S(=O)(=O)c2cc3c(=O)n4ccccc4nc3n(C)c2=N)cc1`, for which the cell count in assay [1] turned out to be 563. For the same compound, the inhibition in [1] was -16.4% (inactive); in [2], -78% (inactive); in assay [4], -16.8% (inactive); in [9] it was 1.37% (inactive). Besides, the nuclei count in assay [2] stood at 162%. Besides, the z-score in assay [3] (setting [10]) is 0.476; in [3] (setting [11]) it was -0.181; in assay [3] (setting [12]), 0.227. Also, the fluorescence slope in [5] is -0.453 (inactive). Further, in assay [6], the NADPH fluorescence slope is -3.3e-05 (inactive). Further, in assay [7], the slope is 0.00439 (inactive). The compound was called inactive in [8].

Regarding `COc1cc(-c2nn3c(COc4ccccc4)nnc3s2)cc(OC)c1OC`, in assay [1], the cell count worked out at 497. The inhibition in [1] is -2.1% (inactive); in [2], -95% (inactive); in [4], -4.27% (inactive); in assay [9], -11% (inactive). The same compound registered a nuclei count in assay [2] of 105%. For the same compound, the z-score in assay [3] (setting [10]) is -0.725; in [3] (setting [11]), 2.38; in assay [3] (setting [12]), 0.000132. In addition, in assay [5], the fluorescence slope is -0.417 (inactive). Also, the NADPH fluorescence slope in assay [6] was -1.5e-06 (inactive). The slope in [7] was 0.00817 (inactive). In addition, the compound was classed as inactive in assay [8].

In the case of `OC(CNCCCN1CCCCC1)COc1ccccc1` (centres undefined), the cell count in [1] was determined as 630. In addition, the inhibition in assay [1] is -6.2% (inactive); in assay [2], -169% (inactive); in [4], 17% (inactive); in assay [9], 5.42% (inactive). The nuclei count in assay [2] turned out to be 178%. Further, the z-score in assay [3] (setting [10]) was -0.145; in assay [3] (setting [11]), 0.177; in assay [3] (setting [12]), 0.518. Also, in assay [5], the fluorescence slope was -0.512 (inactive). In assay [6], the NADPH fluorescence slope was -7.1e-05 (inactive). The slope in assay [7] was 0.00429 (inactive). In addition, the result in [8] was inactive.

As for `CC(C)Cc1nc(N2CCN(C(=O)C(C)C)CC2)c(C#N)c2c1CCC2`, the cell count in [1] was 541. Also, the inhibition in assay [1] was 1% (inactive); in assay [2], -148% (inactive); in [4] it was -3.5% (inactive); in assay [9], 5.12% (inactive). Also, the nuclei count in assay [2] came out at 141%. Also, the z-score is -1.27 in assay [3] (setting [10]), 0.114 in [3] (setting [11]) and 1.85 in assay [3] (setting [12]). In addition, the fluorescence slope in assay [5] is -0.499 (inactive). Besides, the NADPH fluorescence slope in assay [6] is -3.3e-05 (inactive). For the same compound, in assay [7], the slope was 0.00462 (inactive). In addition, the outcome in [8] was inactive.
